Measurements reported in ChEMBL document CHEMBL4043191, “Discovery of novel inhibitors of multidrug-resistant Acinetobacter baumannii” (2017).
Values after ≈ are worked out from the molar mass of the structure shown.

Experiments:
Acinetobacter baumannii [1] = assay: Antimicrobial activity against Acinetobacter baumannii isolate AB0967 incubated for 16 to 20 hrs by broth microdilution method; type: functional
Method in brief: (§1)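 CLSI broth microdilution in CAMHB, twofold dilutions at final 0.250–128 µg/mL, each in triplicate. Overnight colonies from 5% horse blood agar were suspended in PBS to OD600 0.1 and diluted to a starting inoculum of 5 x 10^5 CFU/mL. Incubated 37 °C for 16–20 h. MIC is the lowest concentration with no visible growth. Quality control used E. coli ATCC 25922 with ampicillin. Final DMSO <1%.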

Acinetobacter baumannii [2] = assay: Antimicrobial activity against Acinetobacter baumannii isolate AB5711 incubated for 16 to 20 hrs by broth microdilution method; type: functional; method in brief: as §1
Acinetobacter baumannii [3] = assay: Antimicrobial activity against Acinetobacter baumannii isolate AB3638 incubated for 16 to 20 hrs by broth microdilution method; type: functional; method in brief: as §1
Acinetobacter baumannii [4] = assay: Antimicrobial activity against Acinetobacter baumannii isolate AB3560 incubated for 16 to 20 hrs by broth microdilution method; type: functional; method in brief: as §1
Acinetobacter baumannii [5] = assay: Antimicrobial activity against Acinetobacter baumannii isolate AB5075 assessed as reduction in bacterial colony count at 16 ug/ml incubated for 24 hrs by time kill kinetics assay relative to initial bacterial inoculum; type: functional
Method in brief: (§2)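 Time-kill assay on AB5075. 1 mL CAMHB containing compound at 1, 2, 4 or 8× MIC was seeded with 5–7 x 10^5 CFU/mL and shaken at 37 °C for 24 h. Aliquots taken at 0, 6, 12 and 24 h were serially diluted, plated on LB agar and incubated 24 h at 37 °C before counting. Result given as log10 CFU/mL decrease versus initial inoculum. No-drug control; duplicate runs.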

Acinetobacter baumannii [6] = assay: Antimicrobial activity against Acinetobacter baumannii ATCC AB19606 incubated for 16 to 20 hrs by broth microdilution method; type: functional; method in brief: as §1
Acinetobacter baumannii [7] = assay: Antimicrobial activity against Acinetobacter baumannii isolate AB4957 incubated for 16 to 20 hrs by broth microdilution method; type: functional; method in brief: as §1
Acinetobacter baumannii [8] = assay: Antimicrobial activity against Acinetobacter baumannii isolate AB5075 assessed as reduction in bacterial colony count at 64 ug/ml incubated for 24 hrs by time kill kinetics assay relative to initial bacterial inoculum; type: functional; method in brief: as §2
Acinetobacter baumannii [9] = assay: Antimicrobial activity against Acinetobacter baumannii isolate AB499 incubated for 16 to 20 hrs by broth microdilution method; type: functional; method in brief: as §1
Acinetobacter baumannii [10] = assay: Antimicrobial activity against Acinetobacter baumannii isolate AB4052 incubated for 16 to 20 hrs by broth microdilution method; type: functional; method in brief: as §1
Acinetobacter baumannii [11] = assay: Antimicrobial activity against Acinetobacter baumannii isolate AB585 incubated for 16 to 20 hrs by broth microdilution method; type: functional; method in brief: as §1
Acinetobacter baumannii [12] = assay: Antimicrobial activity against Acinetobacter baumannii ATCC AB17978 incubated for 16 to 20 hrs by broth microdilution method; type: functional; method in brief: as §1
Acinetobacter baumannii [13] = assay: Antimicrobial activity against Acinetobacter baumannii isolate AB5075 incubated for 16 to 20 hrs by broth microdilution method; type: functional; method in brief: as §1
Acinetobacter baumannii [14] = assay: Antimicrobial activity against Acinetobacter baumannii isolate AB0087 incubated for 16 to 20 hrs by broth microdilution method; type: functional; method in brief: as §1
Acinetobacter baumannii [15] = assay: Antimicrobial activity against Acinetobacter baumannii isolate AB5075 assessed as reduction in bacterial colony count at 32 ug/ml incubated for 24 hrs by time kill kinetics assay relative to initial bacterial inoculum; type: functional; method in brief: as §2
Acinetobacter baumannii [16] = assay: Antimicrobial activity against Acinetobacter baumannii isolate AB4795 incubated for 16 to 20 hrs by broth microdilution method; type: functional; method in brief: as §1
Acinetobacter baumannii [17] = assay: Antimicrobial activity against Acinetobacter baumannii isolate AB5075 assessed as reduction in bacterial colony count at 128 ug/ml incubated for 24 hrs by time kill kinetics assay relative to initial bacterial inoculum; type: functional; method in brief: as §2
Acinetobacter baumannii [18] = assay: Antimicrobial activity against Acinetobacter baumannii isolate AB5674 incubated for 16 to 20 hrs by broth microdilution method; type: functional; method in brief: as §1
Acinetobacter baumannii [19] = assay: Bactericidal activity against Acinetobacter baumannii isolate AB5075 assessed as reduction in bacterial colony count at 32 ug/ml incubated for 30 mins by time kill kinetics assay relative to initial bacterial inoculum relative to control; set-up: scale not given: the % may be the effect or the level left
Acinetobacter baumannii [20] = assay: Antimicrobial activity against Acinetobacter baumannii isolate AB5075 assessed as reduction in bacterial colony count at 32 ug/ml incubated for 30 mins by time kill kinetics assay relative to initial bacterial inoculum

## CCOCCC(=O)NNc1ccccc1
Acinetobacter baumannii [1]
  MIC: 16 µg/mL (≈ 76.8 µM)
Acinetobacter baumannii [2]
  MIC: 16 µg/mL (≈ 76.8 µM)
Acinetobacter baumannii [3]
  MIC: 16 µg/mL (≈ 76.8 µM)
Acinetobacter baumannii [4]
  MIC: 32 µg/mL (≈ 154 µM)
Acinetobacter baumannii [5]
  Activity: 0.73 log10CFU/ml
Acinetobacter baumannii [6]
  MIC: 16 µg/mL (≈ 76.8 µM)
Acinetobacter baumannii [7]
  MIC: 32 µg/mL (≈ 154 µM)
Acinetobacter baumannii [8]
  Activity: 1.42 log10CFU/ml
Acinetobacter baumannii [9]
  MIC: 1 µg/mL (≈ 4.8 µM)
Acinetobacter baumannii [10]
  MIC: 32 µg/mL (≈ 154 µM)
Acinetobacter baumannii [11]
  MIC: 8 µg/mL (≈ 38.4 µM)
Acinetobacter baumannii [12]
  MIC: 16 µg/mL (≈ 76.8 µM)
Acinetobacter baumannii [13]
  MIC: 16 µg/mL (≈ 76.8 µM)
Acinetobacter baumannii [14]
  MIC: 2 µg/mL (≈ 9.6 µM)
Acinetobacter baumannii [15]
  Activity: 1.02 log10CFU/ml
Acinetobacter baumannii [16]
  MIC: 8 µg/mL (≈ 38.4 µM)
Acinetobacter baumannii [17]
  Activity: 2.1 log10CFU/ml
Acinetobacter baumannii [18]
  MIC: 16 µg/mL (≈ 76.8 µM)

## Oc1ccc(Cl)cc1Cc1cc(Cl)ccc1O [DICHLOROPHEN]
Acinetobacter baumannii [1]
  MIC: 16 µg/mL (≈ 59.5 µM)
Acinetobacter baumannii [2]
  MIC: 16 µg/mL (≈ 59.5 µM)
Acinetobacter baumannii [3]
  MIC: 16 µg/mL (≈ 59.5 µM)
Acinetobacter baumannii [4]
  MIC: 16 µg/mL (≈ 59.5 µM)
Acinetobacter baumannii [6]
  MIC: 16 µg/mL (≈ 59.5 µM)
Acinetobacter baumannii [7]
  MIC: 16 µg/mL (≈ 59.5 µM)
Acinetobacter baumannii [9]
  MIC: 8 µg/mL (≈ 29.7 µM)
Acinetobacter baumannii [10]
  MIC: 16 µg/mL (≈ 59.5 µM)
Acinetobacter baumannii [19]
  Activity: 99.9%
Acinetobacter baumannii [11]
  MIC: 8 µg/mL (≈ 29.7 µM)
Acinetobacter baumannii [12]
  MIC: 16 µg/mL (≈ 59.5 µM)
Acinetobacter baumannii [13]
  MIC: 32 µg/mL (≈ 119 µM)
Acinetobacter baumannii [14]
  MIC: 8 µg/mL (≈ 29.7 µM)
Acinetobacter baumannii [16]
  MIC: 16 µg/mL (≈ 59.5 µM)
Acinetobacter baumannii [18]
  MIC: 16 µg/mL (≈ 59.5 µM)
Acinetobacter baumannii [20]
  Activity: >=3 log10CFU/ml

## CCO[C@@H]1CCC[C@H](CC(=O)NNc2ccccc2)[C@H]1O
Acinetobacter baumannii [1]
  MIC: 16 µg/mL (≈ 54.7 µM)
Acinetobacter baumannii [2]
  MIC: 32 µg/mL (≈ 109 µM)
Acinetobacter baumannii [3]
  MIC: 16 µg/mL (≈ 54.7 µM)
Acinetobacter baumannii [4]
  MIC: 32 µg/mL (≈ 109 µM)
Acinetobacter baumannii [5]
  Activity: 0.46 log10CFU/ml
Acinetobacter baumannii [6]
  MIC: 16 µg/mL (≈ 54.7 µM)
Acinetobacter baumannii [7]
  MIC: 32 µg/mL (≈ 109 µM)
Acinetobacter baumannii [8]
  Activity: 1.24 log10CFU/ml
Acinetobacter baumannii [9]
  MIC: 1 µg/mL (≈ 3.42 µM)
Acinetobacter baumannii [10]
  MIC: 32 µg/mL (≈ 109 µM)
Acinetobacter baumannii [11]
  MIC: 8 µg/mL (≈ 27.4 µM)
Acinetobacter baumannii [12]
  MIC: 16 µg/mL (≈ 54.7 µM)
Acinetobacter baumannii [13]
  MIC: 16 µg/mL (≈ 54.7 µM)
Acinetobacter baumannii [14]
  MIC: 4 µg/mL (≈ 13.7 µM)
Acinetobacter baumannii [15]
  Activity: 0.75 log10CFU/ml
Acinetobacter baumannii [16]
  MIC: 8 µg/mL (≈ 27.4 µM)
Acinetobacter baumannii [17]
  Activity: 1.74 log10CFU/ml
Acinetobacter baumannii [18]
  MIC: 16 µg/mL (≈ 54.7 µM)
